Compound activity: PubChem BioAssay, The Scripps Research Institute Molecular Screening Center
TAAR1 antagonist: human TAAR1 antagonists, primary screen, Fluo-8 calcium fluorescence, CHO RD-HGA16 cells | antagonist | inhibition, % at 3 µM | 360,000 tested, 1.5% active | Trace amine-associated receptor 1 (Homo sapiens), Q96RJ0;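 active means inhibition above a per-plate cutoff, the mean inhibition of test compounds on that plate plus 3 SD, cut at about 49% in these data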;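 further: 0% = DMSO plus EC80 beta-PEA response and 100% = DMSO alone without agonist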
Target sequence (Q96RJ0 whole entry, looked up): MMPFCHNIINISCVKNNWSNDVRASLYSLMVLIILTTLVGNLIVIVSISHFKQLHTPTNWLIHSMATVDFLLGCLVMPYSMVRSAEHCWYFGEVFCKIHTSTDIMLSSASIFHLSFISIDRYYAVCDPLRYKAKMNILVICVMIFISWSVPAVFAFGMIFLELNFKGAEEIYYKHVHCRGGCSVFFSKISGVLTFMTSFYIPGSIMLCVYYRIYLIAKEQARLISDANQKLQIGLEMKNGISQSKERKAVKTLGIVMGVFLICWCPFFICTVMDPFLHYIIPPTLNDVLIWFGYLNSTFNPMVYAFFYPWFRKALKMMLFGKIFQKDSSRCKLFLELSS
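System: CHO RD-HGA16 cells bearing hTAAR1. Reagent: EC80 β-phenethylamine stimulus. Schedule: seeding 17-24 h prior, 75-min 37 °C, 30-min RT dye loading. Signal: Fluo-8 intracellular calcium dye fluorescence, real-time kinetic reads. Read-out: % inhibition from peak post-agonist over basal fluorescence ratio. Benchmarks: vehicle wells and EC80 agonist wells. Replicates: n of 1.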
OXTR agonist: human OXTR agonists, primary screen, fluorescence, CHO-OTR cells, Fluo-8 calcium; AID 2435, 2010; Oxytocin receptor (Homo sapiens), P30559; activation, % at 3 µM; 320,000 tested, 0.32% active; Fluo-8 calcium fluorescence; normalized: DMSO 0%, oxytocin 100%;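 active means activation above the mean of all tested compounds plus 3 SD, cutoff set per screening run, cut at about 20% in these data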;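 further: peak over basal fluorescence ratio from a 100 s FLIPR kinetic read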
TAAR1 agonist: human TAAR1 agonists, primary screen, Fluo-8 calcium fluorescence, CHO RD-HGA16 cells; vehicle wells 0%, saturating PEA agonist 100%; activation, % at 3 µM; 360,000 tested, 0.99% active; AID 624467, 2012;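 active means activation above the mean activation of all test compounds in the run plus 3 SD, cut at about 38% in these data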
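Signal – calcium-sensitive Fluo-8 signal, excitation 470-495, emission 515-575 nm · System – RD-HGA16 (CHO) cells co-expressing Gα16 and hTAAR1 · Incubation – 17-24 h seeding, 75 min 37 °C dye, 30 min RT · Compound dosing – 3 µM single concentration · Repeats – no replicates (n 1)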
OXTR potentiator: human OXTR potentiators, primary screen, fluorescence, CHO-OTR cells, Fluo-8 calcium. Oxytocin receptor (Homo sapiens), P30559. Fluo-8 calcium fluorescence, potentiator mode; 0% = oxytocin EC15, 100% = EC100. activation, % at 3 µM. 320,000 tested, 0.061% active;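 active means activation above that plate's cutoff, the mean activation of tested compounds plus 3 SD, cut at about 6.6% in these data, passing the limit was not always enough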;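 further: 100% uses oxytocin at 75 nM as the full agonist control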
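Assay system: CHO cell line stably expressing human OTR. Reagent: EC15 oxytocin agonist. Dosing: single dose, 3.0 µM nominal final compound concentration. Timing: compound 6 min at room temperature before oxytocin, 100 s read. Signal: kinetic Fluo-8 calcium fluorescence. Controls: oxytocin EC15 low and EC100 high.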
V1R ag counter: agonists of human V1a receptor, primary screen, counter-screen for OXTR agonist project, fluorescence, CHO-V1R cells; Vasopressin V1a receptor (Homo sapiens), P37288; Fluo-8 calcium fluorescence, agonist mode; 0% DMSO, 100% 3 nM vasopressin; activation, % at 3 µM; 320,000 tested, 0.25% active; AID 2797, 2010;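 active means activation above the mean activation of all tested compounds plus 3 SD, per screening run, cut at about 20% in these data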;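 further: signal is peak over basal fluorescence ratio across a 100 second FLIPR read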
Numbers without * were called inactive; / = no result given. The list is not random: actives were taken first. Their share in the collection is about 2.3%.

SMILES	TAAR1 antagonist	OXTR agonist	TAAR1 agonist	OXTR potentiator	V1R ag counter
CC(C)(C)c1cc(NC(=O)C2(C)CCN2C(=O)c2ccccc2CCc2ccccc2)no1 (stereo not drawn)	13	/	-1	/	/
O=C1CSC(=S)N1/N=C/c1cc(Br)c(O)c(Br)c1	/	158*	/	-16	140*
CCOc1ccc(/C=C2\CCCc3c2nc2ccccc2c3C(=O)O)cc1OC	/	100*	/	-17	135*
COc1cc(OC)nc(-n2ncc(Br)c(Br)c2=O)n1	-5	-2	-2	9	0
C/C(=N\NC(=O)COc1ccccc1-c1ccccc1)c1ccc(O)cc1O	50*	-1	-1	-4	0
Cn1c(CC(=O)Nc2ccc(Cl)c(Cl)c2)nnc1SCC(=O)NCc1ccccc1	8	0	38*	1	0
CCN(CC)c1ccc2cc(C(N)=O)c(=O)oc2c1	-2	0	10	-5	1
COc1cc(-c2cc(C(=O)N3CCN(c4ccccn4)CC3)c3ccccc3n2)cc(OC)c1OC	50*	-2	16	1	-1
CCCn1c(C(CO)Nc2nc(C)cs2)nc2ccccc21 (stereo not drawn)	-8	1	8	0	0
Cc1ccc(-c2nc(CS(=O)CC(=O)N3CCN(c4ccccc4)CC3)c(C)o2)cc1 (stereo not drawn)	-9	4	1	-9	4
O=C(COC(=O)c1ccc(O)cc1)Nc1ccc2c(c1)OCCO2	1	0	19	-6	0
O=C(COC(=O)c1cc(Br)ccc1O)Nc1ccc2c(c1)OCCO2	51*	2	14	-8	4
O=C(Nc1ccccc1)Nc1ccccc1	19	/	39*	/	/
O=C(Nc1ccccc1)N(O)c1ccc(Cl)cc1	4	1	38*	-21	0
O=C1NC(=S)SC1=Cc1ccccc1Cl	-33	/	2	/	/
CCC(Oc1ccc2c(=O)c(-c3ccccc3OC)coc2c1)C(=O)OCc1ccccc1 (stereo not drawn)	55*	2	-1	-9	1
O=C(NCc1ccco1)c1cccc2c1C(=O)c1ccc(N3CCCC3)cc1S2(=O)=O	53*	7	23	2	6
O=C1CC2(CCN(C(=O)c3cccc([N+](=O)[O-])c3)CC2)Oc2ccccc21	-21	1	3	0	2
Cc1cccc(C)c1NC(=S)NCCSc1ccc(Cl)cc1	0	-2	-1	-18	2
CCCCCCSc1cc(-c2nc3cc(C)ccn3c2NCCCC)ccc1OC	16	-1	2	-2	0
COc1ccccc1C/C(N)=N/OC(=O)COc1cccc2ccccc12	-9	2	10	-9	2
COC(=O)[C@@H]1[C@@H](C#N)C2(c3ccccc3-c3ccccc32)N(c2ccc(Cl)cc2)N1C#N	50*	-1	3	1	-1
O=C(CN1CCOCC1)Nc1scc2c1c(=O)oc1ccccc12	53*	0	16	-6	-2
N#Cc1ccc(CSc2nnc(NC(=O)C3CC(=O)N(c4ccc5c(c4)OCCO5)C3)s2)cc1 (stereo not drawn)	/	0	/	-7	1
O=C(CSc1nc2c(c(=O)n1-c1ccccc1)SCC2)NCC1CCCO1 (stereo not drawn)	-15	1	-1	1	-1
SMILES	TAAR1 antagonist	OXTR agonist	TAAR1 agonist	OXTR potentiator	V1R ag counter
CCN(c1cccc(C)c1)S(=O)(=O)c1ccc2c3c(cccc13)C(=O)N2	54*	-2	10	-17	-1
CCn1cc(C(=O)NCc2ccco2)c(=O)c2ccc(C)nc21	-6	-1	2	-2	-1
COc1cc2c(cc1OC)[C@@H](NC(=O)CCC1CCCCC1)[C@H](O)C2	8	/	1	/	/
COC(=O)[C@@]1(Sc2ccc(C)cc2)CC(=O)N(C(=O)C2CC2)[C@@H]1c1ccccc1	9	/	-1	/	/
CCCCCCCCCCCCCCCC[n+]1ccc(/C=N/O)cc1	78*	14	22	-8	8
CC(C)C1CC(N(C)C)=CC(=S)N1 (stereo not drawn)	-8	/	1	/	/
CCCc1cc(=O)oc2c3c(cc(OCC(=O)NCc4ccncc4)c12)OC(C)(C)CC3	49*	-1	2	-9	-1
COc1ccc(OCC(=O)N(Cc2sccc2C)C2CCS(=O)(=O)C2)cc1 (stereo not drawn)	-13	2	2	-5	2
Cc1ccccc1CCNC(=O)CCn1ccc2cc(S(=O)(=O)N3CCCC3)ccc21	-3	-1	44*	-8	0
NS(=O)(=O)c1ccc(CCNC(=O)c2cc(-c3ccccc3)nc3ccccc23)cc1	45	0	7	-2	-1
COc1ccc2c(COC(=O)CC3Sc4ccccc4NC3=O)cc(=O)oc2c1 (stereo not drawn)	54*	2	15	-15	4
CC(=O)c1ccc(NC(=O)c2ccc3snnc3c2)cc1	-4	1	3	-4	3
Cc1ccc(/C=N\NC(=O)Cc2noc3ccccc23)cc1	-13	0	12	-15	1
O=C(Nc1ccc(N2CCOCC2)nc1)c1ccc(C(F)(F)F)cc1	-11	2	1	-6	1
O=c1[nH]ncc(N/N=C\c2cccnc2)c1Cl	-16	1	11	7	2
O=C(N/N=C/c1ccccn1)c1cc(-c2ccc3ccccc3c2)n[nH]1	71*	3	20	-16	2
C=C1C(=O)C=C2CN(C(=O)c3ccccc3)[C@@](Cc3ccc(F)cc3)(C(=O)OC)[C@@H]12	/	69*	/	-17	81*
CC[C@H](C)[C@H](NC(=O)c1ccccc1)C(=O)Nc1ccc(S(=O)(=O)Nc2cc(C)nc(C)n2)cc1	-7	1	10	2	1
Cc1ccc(-c2cc(C(=O)NCCc3ccc(S(N)(=O)=O)cc3)c3ccccc3n2)cc1	51*	1	6	-12	2
CC(C)c1ccc(OCC(O)CNC(C)c2ccccc2)cc1 (stereo not drawn)	-4	17	57*	-21	13
Cc1ccc2[nH]c(C(=O)N/N=C/c3ccccc3C(=O)O)c(-c3ccccc3)c2c1	3	0	6	-7	1
CN1/C(=C/C2CC(=O)N(c3cccc4ccccc34)C2=O)C(C)(C)c2ccccc21 (stereo not drawn)	50*	1	16	-10	1
O=C(Nc1ccc2c(c1)CCCN2C(=O)c1ccccc1)c1ccccc1	58*	-1	12	-1	6
